target: Human immunodeficiency virus type 1 reverse transcriptase (Human immunodeficiency virus 1) (UniProt Q72547); test: In vitro for inhibition of HIV-1 reverse transcriptase at 1 uM
In short: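 Compounds were first screened as percent enzyme inhibition at a single 1 μM concentration. IC50 was not determined for compounds giving under 35% inhibition at 1 μM.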

| Compound | inhibition [%] |
| --- | --- |
| CCN1c2ncccc2C(=O)N(C)c2nccc(C)c21 | < 35 |
| CCN1c2cc(Br)c(Br)nc2N(C)C(=O)c2cccnc21 | < 35 |
| CCN1c2ccc([N+](=O)[O-])nc2N(C)C(=O)c2cccnc21 | < 35 |
| CCN1c2cccnc2N(C)C(=O)c2ccc(C)nc21 | < 35 |
| CCN1c2cccnc2N(C)C(=O)c2cc(Br)cnc21 | < 35 |
| CCN1c2cc(-c3cccc(N)c3)cnc2N(C)C(=O)c2cccnc21 | < 35 |
| CCN1c2ncccc2C(=O)N(C)c2cc([N+](=O)[O-])cnc21 | < 35 |

target: Human immunodeficiency virus type 1 reverse transcriptase (Human immunodeficiency virus 1, UniProt Q72547); test: In vitro for inhibition of HIV-1 reverse transcriptase.

| Compound | IC50 [µM] |
| --- | --- |
| CCN1c2cc(C)c(C)nc2N(C)C(=O)c2cccnc21 | 0.19 |
| CCN1c2nc(C)ccc2C(=O)N(C)c2cccnc21 | 1 |
| CCN1c2ncccc2C(=O)N(C)c2ccc(-c3cccc(N)c3)nc21 | 0.07 |
| CCN1c2cc(C)c(C)nc2N(C)C(=O)c2cc(N)cnc21 | 0.15 |
| CCN1c2ncc(N)cc2C(=O)N(C)c2cccnc21 | 0.13 |
| CCN1c2ncc(Br)cc2C(=O)N(C)c2cccnc21 | 1.3 |
| CCN1c2ccc(C)nc2N(C)C(=O)c2cccnc21 | 1.76 |

The remaining lines, values ahead:

| IC50 [µM] | Compound |
| --- | --- |
| 0.29 | CN1C(=O)c2cccnc2N(C2CC2)c2ncc(Cl)cc21 |
| 0.09 | CN1C(=O)c2cccnc2N(C2CC2)c2nc(Cl)ccc21 |
| 1.3 | CCN1c2cccnc2N(C)C(=O)c2cccnc21 |
| 0.76 | CN1C(=O)c2cccnc2N(C2CC2)c2cc(Cl)cnc21 |
| 0.28 | CCN1c2cccnc2N(C)C(=O)c2cc(N)cnc21 |
| 1 | CN1C(=O)c2cccnc2N(C2CC2)c2ccc(Cl)nc21 |
| 0.55 | CCN1c2cc(Br)cnc2N(C)C(=O)c2cccnc21 |
